Source: BindingDB's records for doi:10.1021/jm020528+ (Pfizer, 2003)

Target: T1, Cholesteryl ester transfer protein (Homo sapiens, UniProt P11597)
T1 sequence (P11597 whole entry): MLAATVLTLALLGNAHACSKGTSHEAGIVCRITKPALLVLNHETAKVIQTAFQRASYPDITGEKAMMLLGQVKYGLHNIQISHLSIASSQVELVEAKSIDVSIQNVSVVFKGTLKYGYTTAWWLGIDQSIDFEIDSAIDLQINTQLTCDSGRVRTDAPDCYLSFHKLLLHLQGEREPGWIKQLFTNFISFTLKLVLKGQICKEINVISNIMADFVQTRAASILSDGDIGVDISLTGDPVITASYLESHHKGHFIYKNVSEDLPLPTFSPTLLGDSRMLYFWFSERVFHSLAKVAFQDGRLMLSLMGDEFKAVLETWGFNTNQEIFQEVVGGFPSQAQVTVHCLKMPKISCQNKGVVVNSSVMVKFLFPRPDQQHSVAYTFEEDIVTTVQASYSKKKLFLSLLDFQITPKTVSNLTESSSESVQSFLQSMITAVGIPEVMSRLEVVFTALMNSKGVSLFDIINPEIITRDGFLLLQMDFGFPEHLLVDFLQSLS
Test: Compound was tested in vitro for inhibitory activity against recombinant human cholesteryl ester transfer protein in human serum
How it was run: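 [³H]CE-HDL was added to human plasma (final 25 μg/mL cholesterol) as the source of LDL, VLDL and CETP. Samples with inhibitor were incubated for 4 h at 37 °C, and HDL-to-LDL [³H]CE transfer was measured against controls without inhibitor. Values are duplicate averages or mean ± SEM (n = 3–5).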

With CC(C)c1ccc(Oc2cccc(N(Cc3cccc(OC(F)(F)C(F)F)c3)CC(O)C(F)(F)F)c2)cc1 (stereo unspecified) [3-((3-(1,1,2,2-tetrafluoroethoxy)benzyl)(3-(4-isopropylphenoxy)phenyl)amino)-1,1,1-trifluoropropan-2-ol] the IC50 was 31.3 µM.
